According to PMC8504818 (Clinical and Translational Science, 2021):
“Also recorded” adds a separate entry of the source. Where two headings read alike, the source gives them in different places. Marks after values point to notes of the source that are not given here. Each block holds one compound with its values, some of them ahead of it.

Key:
Study 1 [1] = assay type: in vivo, human; details: for Intracellular islatravir‐TP AUC0–168 h / Intracellular islatravir‐TP AUC0–∞ / Intracellular islatravir‐TP C168 h / Intracellular islatravir‐TP Cmax: PBMC, LS geometric mean (95% CI)
Procedure, shortened: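 PBMCs from healthy adults were collected up to ~336 h after single oral doses, fasted or after a high-fat meal (30 mg). Cells were lysed in methanol-containing solvent, protein-precipitated, and triphosphate was measured by ion-exchange LC-MS/MS (LLOQ 0.50 ng/ml; range 0.50–200.00 ng/ml). Concentrations were carryover-corrected when predose exceeded 5% of Cmax. Results are LS geometric means (95% CI) from a log-scale mixed model; fed/fasted ratios have 90% CI.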

[2] = assay type: in vivo, human; details: for Tmax: human, PBMCs, oral
Procedure, shortened: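 Healthy adults took weekly oral capsules (10, 30, 100 mg) for 3 weeks. PBMCs were collected up to ~336 h after the last dose and triphosphate was quantified by ion-exchange LC-MS/MS (LLOQ 0.50 ng/ml). Tmax is observed. […] LS means are given with 95% CI.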

[3] = cited from earlier work
Study 1 [4] = assay type: in vivo, human
Procedure, shortened: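 Fasted single oral-suspension doses, with 30 mg also given after a high-fat breakfast (55.6 g fat, 55 g carbohydrate, 31.1 g protein), 6 active and 2 placebo per panel. Plasma was sampled predose to ~96 h and analysed by protein precipitation and reversed-phase LC-MS/MS (LLOQ 1.00 ng/ml; range 1.00–1000.00 ng/ml). Log-transformed values went into a mixed model (treatment fixed, subject random), giving a fed/fasted geometric mean ratio with 90% CI.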

Study 2 = assay type: in vivo, human; details: for Accumulation ratio: week 3 / week 1, plasma islatravir AUC0–168 h / Accumulation ratio: week 3 / week 1, plasma islatravir Cmax: LS mean difference (90% CI); for AUC(0-t): Plasma islatravir AUC0–168 h; for AUC(0-t) / Cmax: LS mean (95% CI); for Cmax: Plasma islatravir Cmax
Procedure, shortened: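 Capsules of 10, 30 or 100 mg were given once weekly for 3 weeks, fasted (6 active, 2 placebo per panel). Plasma was sampled predose to ~168 h after dosing and measured by reversed-phase LC-MS/MS after protein precipitation (LLOQ 1.00 ng/ml). […] Week 3/week 1 ratios are back-transformed with 90% CI.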

Study 1 [5] = assay type: in vivo, human; remark: listed apart in the source
Procedure, shortened: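 Double-blind, randomized, alternating-panel single-dose design: 3 panels of 8 (6 active, 2 placebo) received an oral suspension or the vehicle as placebo. Assessments were vital signs, 12-lead ECGs, and hematology and blood chemistry at prespecified times. Adverse events were recorded from consent through 21 days after treatment ended. Placebo recipients were pooled. Participants were adults 18–60 y, BMI ≤32 kg/m2, men or women of nonchildbearing potential.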

[6] = Study 2 safety and tolerability; assay type: in vivo, human
Procedure, shortened: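 Double-blind, randomized, serial-panel multiple-dose design: 3 panels of 8 (6 active, 2 placebo) took capsules once weekly for 3 weeks, at least 10 days between panels. Assessments were vital signs, 12-lead ECGs, and hematology and blood chemistry at prespecified times. Adverse events were monitored from consent through 21 days after the last dose. Placebo data were pooled. Participants were adults 18–60 y, BMI ≤32 kg/m2, without HIV.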

SIV [7] = details: once‐weekly oral islatravir; cited from earlier work
SIV [8] = details: weekly oral islatravir; cited from earlier work
HIV‐1 = details: cited from earlier work
[9] = Study 2, 10 mg once weekly, Week 1, LS mean (95% CI)
[10] = Study 2, 10 mg once weekly, Week 3, LS mean (95% CI)
[11] = Study 2, 30 mg once weekly, Week 1, LS mean (95% CI)
[12] = Study 2, 30 mg once weekly, Week 3, LS mean (95% CI)
[13] = Study 2, 100 mg once weekly, Week 1, LS mean (95% CI)
[14] = Study 2, 100 mg once weekly, Week 3, LS mean (95% CI)
[15] = human, plasma, oral, 100 mg, Study 2, 100 mg once weekly, Week 1
[16] = human, plasma, oral, 100 mg, Study 2, 100 mg once weekly, Week 3
[17] = up to 100 mg once weekly for 3 weeks

posterior probability that the true mean intracellular islatravir‐TP C168 h is greater than 0.53 pmol/10^6 cells (Study 1 [1]; doses of 15 mg and above): greater than 99%
Intracellular islatravir‐TP AUC0–168 h (Study 1 [1]; single oral 5 mg fasted): 91.6 (73.5–114) h*pmol/10^6cells
Intracellular islatravir‐TP AUC0–∞ (Study 1 [1]; single oral 5 mg fasted): 162 (120–217) h*pmol/10^6cells
Intracellular islatravir‐TP C168 h (Study 1 [1]; single oral 5 mg fasted): 0.29 (0.19–0.45) pmol/10^6 cells
Intracellular islatravir‐TP Cmax (Study 1 [1]; single oral 5 mg fasted): 1.06 (0.83–1.37) pmol/10^6cells
Intracellular islatravir‐TP AUC0–168 h (Study 1 [1]; single oral 15 mg fasted): 341 (274–425) h*pmol/10^6cells
Intracellular islatravir‐TP AUC0–∞ (Study 1 [1]; single oral 15 mg fasted): 670 (499–900) h*pmol/10^6cells
Intracellular islatravir‐TP C168 h (Study 1 [1]; single oral 15 mg fasted): 1.24 (0.80–1.92) pmol/10^6 cells
Intracellular islatravir‐TP Cmax (Study 1 [1]; single oral 15 mg fasted): 3.65 (2.85–4.69) pmol/10^6cells
Intracellular islatravir‐TP AUC0–168 h (Study 1 [1]; single oral 30 mg fasted): 871 (700–1080) h*pmol/10^6cells
Intracellular islatravir‐TP AUC0–∞ (Study 1 [1]; single oral 30 mg fasted): 1420 (1060–1900) h*pmol/10^6cells
Intracellular islatravir‐TP C168 h (Study 1 [1]; single oral 30 mg fasted): 2.76 (1.78–4.29) pmol/10^6 cells
Intracellular islatravir‐TP Cmax (Study 1 [1]; single oral 30 mg fasted): 8.21 (6.39–10.50) pmol/10^6cells
Intracellular islatravir‐TP Cmax (Study 1 [1]; single oral 30 mg fed): 7.85 (6.11–10.1) pmol/10^6cells
Intracellular islatravir‐TP AUC0–∞ (Study 1 [1]; single oral 30 mg fed, N = 4): 1370 (975–1920) ^g h*pmol/10^6cells
Intracellular islatravir‐TP AUC0–168 h (Study 1 [1]; single oral 30 mg fed, N = 5): 660 (520–838) ^f h*pmol/10^6cells
Intracellular islatravir‐TP C168 h (Study 1 [1]; single oral 30 mg fed, N = 5): 2.71 (1.67–4.40) ^f pmol/10^6 cells
Intracellular islatravir‐TP AUC0–168 h (Study 1 [1]; single oral 100 mg fasted): 1260 (1010–1560) h*pmol/10^6cells
Intracellular islatravir‐TP AUC0–∞ (Study 1 [1]; single oral 100 mg fasted): 2480 (1850–3330) h*pmol/10^6cells
Intracellular islatravir‐TP C168 h (Study 1 [1]; single oral 100 mg fasted): 4.79 (3.09–7.43) pmol/10^6 cells
Intracellular islatravir‐TP Cmax (Study 1 [1]; single oral 100 mg fasted): 13.8 (10.7–17.7) pmol/10^6cells
Intracellular islatravir‐TP AUC0–168 h (Study 1 [1]; single oral 200 mg fasted): 3100 (2490–3860) h*pmol/10^6cells
Intracellular islatravir‐TP AUC0–∞ (Study 1 [1]; single oral 200 mg fasted): 5180 (3850–6960) h*pmol/10^6cells
Intracellular islatravir‐TP C168 h (Study 1 [1]; single oral 200 mg fasted): 7.73 (4.98–12.0) pmol/10^6 cells
Intracellular islatravir‐TP Cmax (Study 1 [1]; single oral 200 mg fasted): 38.4 (29.9–49.3) pmol/10^6cells
Intracellular islatravir‐TP AUC0–168 h (Study 1 [1]; single oral 400 mg fasted): 5300 (4260–6580) h*pmol/10^6cells
Intracellular islatravir‐TP AUC0–∞ (Study 1 [1]; single oral 400 mg fasted): 9320 (6950–12500) h*pmol/10^6cells
Intracellular islatravir‐TP C168 h (Study 1 [1]; single oral 400 mg fasted): 18.3 (11.8–28.4) pmol/10^6 cells
Intracellular islatravir‐TP Cmax (Study 1 [1]; single oral 400 mg fasted): 63.6 (49.6–81.6) pmol/10^6cells
Islatravir‐TP AUC0–168 h [2, 9]: 341 (256, 454) h*pmol/10^6 cells
Islatravir‐TP Cmax [2, 9]: 3.79 (2.68, 5.34) pmol/10^6 cells
Islatravir‐TP AUC0–168 h [2, 10]: 476 (357, 634) h*pmol/10^6 cells
Islatravir‐TP Cmax [2, 10]: 6.38 (4.52, 9.00) pmol/10^6 cells
Islatravir‐TP AUC0–168 h [2, 11]: 1160 (872, 1550) h*pmol/10^6 cells
Islatravir‐TP Cmax [2, 11]: 13.2 (9.34, 18.6) pmol/10^6 cells
Islatravir‐TP AUC0–168 h [2, 12]: 1570 (1180, 2100) h*pmol/10^6 cells
Islatravir‐TP Cmax [2, 12]: 19.6 (13.9, 27.7) pmol/10^6 cells
Islatravir‐TP AUC0–168 h [2, 13]: 3150 (2370, 4200) h*pmol/10^6 cells
Islatravir‐TP C168 [2, 13]: 13.5 (10.4, 17.6) pmol/10^6 cells
Islatravir‐TP Cmax [2, 13]: 31.3 (22.2, 44.2) pmol/10^6 cells
Islatravir‐TP AUC0–168 h [2, 14]: 4740 (3560, 6320) h*pmol/10^6 cells
Islatravir‐TP Cmax [2, 14]: 46.7 (33.1, 65.9) pmol/10^6 cells
islatravir‐TP C168 h versus pharmacokinetic target ([2]; Study 2, after the first weekly dose at all dose levels, posterior probability calculation): > 0.53 pmol/10^6 cells
accumulation of intracellular islatravir‐TP ([2]; Study 2, multiple weekly doses of 30 and 100 mg): modest degree of accumulation
accumulation of intracellular islatravir‐TP ([2]; Study 2, multiple weekly doses of 30 and 100 mg, listed as islatravir‐triphosphate): modest degree
accumulation of intracellular islatravir‐TP ([2]; Study 2, weekly administration): ~1.5 fold
Tmax ([2]; 10 mg): 48 h
Tmax ([2]; 30 mg): 9 h
Tmax ([2]; 100 mg): 18 h
SMILES: C#C[C@]1(COP(=O)(O)OP(=O)(O)OP(=O)(O)O)O[C@@H](n2cnc3c(N)nc(F)nc32)C[C@@H]1O [islatravir‐TP, 4'‐Ethynyl‐2‐fluoro‐2'‐deoxyadenosine triphosphate]
effect of food on islatravir‐TP AUC, Cmax, and C168 (Study 1 [1]; 30 mg with a high‐fat meal): largely unchanged; also recorded: did not affect
intracellular persistence of islatravir‐TP ([3]; preclinically): > 72 h

SMILES: C#C[C@]1(CO)O[C@@H](n2cnc3c(N)nc(F)nc32)C[C@@H]1O [islatravir, 4'‐Ethynyl‐2‐fluoro‐2'‐deoxyadenosine]
decrease in plasma islatravir Cmax with a high‐fat meal (Study 1 [4]; 30 mg fed vs fasted): 49%
increase in plasma islatravir AUC0–∞ with a high‐fat meal (Study 1 [4]; 30 mg fed vs fasted): 10%
food effect on pharmacokinetics (Study 1 [4]; 30 mg with a high‐fat meal): no meaningful food effect
Tmax (Study 1 [4]; human, plasma, po, median time to maximum plasma concentration (Tmax), fasted state, single oral doses): 0.5 h
Accumulation ratio: week 3 / week 1, plasma islatravir AUC0–168 h (Study 2; Study 2, 10 mg once weekly): 1.22 (1.08, 1.36) h*μmol/L
Accumulation ratio: week 3 / week 1, plasma islatravir Cmax (Study 2; Study 2, 10 mg once weekly): 1.25 (0.82, 1.92) nmol/L
Accumulation ratio: week 3 / week 1, plasma islatravir AUC0–168 h (Study 2; Study 2, 30 mg once weekly): 1.22 (1.09, 1.37) h*μmol/L
Accumulation ratio: week 3 / week 1, plasma islatravir Cmax (Study 2; Study 2, 30 mg once weekly): 0.99 (0.64, 1.51) nmol/L
Accumulation ratio: week 3 / week 1, plasma islatravir AUC0–168 h (Study 2; Study 2, 100 mg once weekly): 1.25 (1.11, 1.40) h*μmol/L
Accumulation ratio: week 3 / week 1, plasma islatravir Cmax (Study 2; Study 2, 100 mg once weekly): 1.26 (0.82, 1.93) nmol/L
accumulation of islatravir in plasma (Study 2; Study 2, once‐weekly dosing for 3 weeks): little to no accumulation; also recorded: minimal accumulation
concentration at 48 h (Study 2; human, plasma, oral, 10 mg): < 1 ng/mL
concentration at 96 h (Study 2; human, plasma, oral, 10 mg): < 1 ng/mL
half-life (Study 2; human, plasma, oral, 10 mg): 16.5 h
half-life (Study 2; human, plasma, oral, 30 mg): 74.2 h
half-life (Study 2; human, plasma, oral, 100 mg): 87.1 h
AUC(0-t) (Study 2; [15]): 9.62 µM·h
AUC(0-t) (Study 2; [16]): 12 µM·h
Cmax (Study 2; [15]): 1470 nM
Cmax (Study 2; [16]): 1850 nM
adverse events considered related to islatravir (Study 1 [5]): none
changes in clinical laboratory values, vital signs, or ECG safety parameter values (Study 1 [5]): No clinically meaningful relationships
intensity of adverse events (Study 1 [5]): mild to moderate
total nonserious adverse events (Study 1 [5]): 30
serious adverse events (Study 1 [5]; single doses up to 400 mg): no serious adverse events
tolerability (Study 1 [5]; single oral doses up to 400 mg): generally well‐tolerated
changes in clinical laboratory values, vital signs, or ECG safety parameter values [6]: No clinically meaningful relationships
intensity of adverse events [6]: mild to moderate
total nonserious adverse events [6]: 12
serious adverse events [6, 17]: no serious adverse events
tolerability [6, 17]: generally well‐tolerated
time of peak plasma concentrations postdose ([3]; rhesus macaque, enteral administration): ~ 90 min
duration of declines in SIV RNA (SIV [7]): at least 7 days
protection from infection (SIV [8]): protected
tolerability (HIV‐1; phase 1b single dose): generally well‐tolerated
suppression of HIV‐1 RNA (HIV‐1; single oral doses as low as 0.5 mg, day 7): greater than 1.0 log
